The source of these data is ChEMBL document CHEMBL1212775, “A novel class of meso-tetrakis-porphyrin derivatives exhibits potent activities against hepatitis C virus genotype 1b replicons in vitro” (Antimicrob Agents Chemother, 2010).

In assay [1] the test system is Hepatitis C virus. Nature of the assay: Antiviral activity against blasticidin resistant Hepatitis C virus genotype 1b Con1 replicon infected in human HuH7 cells assessed as reduction in viral RNA level by RT-PCR. The class given is functional, organism-based, Hepacivirus hominis. The note with it: Con1, Huh-7. Background: In antiviral work, replicon cells carry a viral genome segment that copies itself.

For assay [2], the system named is Hepatitis C virus. Nature of the assay: Antiviral activity against Hepatitis C virus genotype 1b Con1 infected in human Huh-luc/neo-ET replicon cells assessed as viral replicon survival dosed at 50 nM incubated for 12 days followed by compound removal and reintroduction of 250 ug/ml G418 measured after 12 days post compound withdrawal. It is filed as functional, Hepacivirus hominis. Summed up:
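Huh-luc/neo-ET cells were seeded at 2 × 10^5 per well and kept without G418 for 12 days with DMSO or up to 1 μM drug. Cells were split every 3 days, with medium and drug renewed. Drug was then removed and 250 μg/ml G418 added for 12 more days, sampling at confluence. HCV 5′UTR RNA was measured by one-step qRT-PCR, normalised to β-actin and expressed relative to mock. Viability was read by CellTiter-Glo as % of mock.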

Assay [3] relates to Hepatitis C virus. The assay can be described thus: Antiviral activity against Hepatitis C virus genotype 1b Con1 infected in human Huh-luc/neo-ET replicon cells assessed as reduction of replicon luciferase signal after 72 hrs by luciferase reporter assay in presence of 0% fetal bovine serum. It is filed as functional, organism-based, Hepacivirus hominis. The gist of the method: (§1)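 Huh-luc/neo-ET cells without G418, incubated with serially diluted compounds in medium containing 5%, 10%, 20% or 40% (vol/vol) FBS. Firefly luciferase read after 72 h. EC50 from dose-effect curves. The 0% value is a theoretical EC50 extrapolated from the plot of EC50 versus serum level. Means ± SD of three independent experiments.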

In assay [4] the test system is Hepatitis C virus. Nature of the assay: Antiviral activity against Hepatitis C virus genotype 1b Con1 infected in human Huh-luc/neo-ET replicon cells assessed as reduction in viral RNA level after 24 hrs by RT-PCR. It is filed as functional, organism-based, Hepacivirus hominis. The gist of the method:
(§2)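 Cells seeded at 1 × 10^5 per well and treated with DMSO or compound up to 250 nM for 24, 48 or 72 h. Total RNA diluted to 50 ng/μl. Replicon RNA (5′ UTR) measured in triplicate by one-step qRT-PCR, normalized to β-actin mRNA, and expressed as percent of mock control. Three independent repeats.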

The test system of assay [5] is Hepatitis C virus. Nature of the assay: Antiviral activity against Hepatitis C virus genotype 1b Con1 infected in human Huh-luc/neo-ET replicon cells assessed as inhibition of viral rebound dosed at 1 uM incubated for 9 days followed by compound removal and reintroduction of 250 ug/ml G418 measured after 15 days post compound withdrawal. The note with it: Hepacivirus hominis. It is filed as functional, organism-based. Summed up: (§3)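 In a separate run, Huh-luc/neo-ET replicon cells were treated for 9 days without G418. Drug was then withdrawn and cells were kept for a 15-day rebound period under G418 selection. Surviving cells were scored as the fraction of the population that outlasted selection.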

The subject of assay [6] is Hepatitis C virus. The assay can be described thus: Antiviral activity against Hepatitis C virus genotype 1b Con1 infected in human Huh-luc/neo-ET replicon cells assessed as inhibition of virus-induced cytopathic effect after 24 hrs by luciferase reporter assay. The class given is functional, organism-based, Hepacivirus hominis. Summed up:
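Huh-luc/neo-ET cells seeded at 1 × 10^5 per well and treated with DMSO or serially diluted compound up to 250 nM. Harvested at 24 or 48 h. Luciferase run in triplicate and RLU normalized to total protein (Bradford), expressed as percent of mock control. Three independent repeats averaged.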

The next assay concerns MT2. Nature of the assay: Cytotoxicity against human MT2 cells after 5 days by colorimetry. The class given is cell-based. The note with it: MT2, 120 h. The gist of the method: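 Uninfected MT-2 cells coincubated with compounds for 5 days. Cytotoxicity by colorimetric quantitation.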
Assay [7] has as its system Hepatitis C virus. Nature of the assay: Antiviral activity against Hepatitis C virus genotype 1b Con1 infected in human Huh-luc/neo-ET replicon cells assessed as inhibition of viral RNA level dosed at >300 nM incubated for 12 days measured after 12 days of exposure relative to untreated control.
The subject of assay [8] is Hepatitis C virus. Nature of the assay: Antiviral activity against Hepatitis C virus genotype 1b Con1 infected in human Huh-luc/neo-ET replicon cells assessed as reduction in viral RNA level after 72 hrs by RT-PCR. It is filed as functional, organism-based, Hepacivirus hominis. The gist of the method:
as §2

Assay [9] concerns Hepatitis C virus. The assay can be described thus: Antiviral activity against Hepatitis C virus genotype 1b Con1 infected in human Huh-luc/neo-ET replicon cells assessed as inhibition of viral rebound dosed at 300 nM incubated for 9 days followed by compound removal and reintroduction of 250 ug/ml G418 measured after 15 days post compound withdrawal. It is filed as functional, organism-based. Conditions: Hepacivirus hominis. The gist of the method:
as §3

Assay [10] has as its system Hepatitis C virus. Nature of the assay: Antiviral activity against Hepatitis C virus genotype 1b Con1 infected in human Huh-luc/neo-ET replicon cells assessed as reduction of replicon luciferase signal after 72 hrs by luciferase reporter assay in presence of 20% fetal bovine serum. It is filed as functional, organism-based, Hepacivirus hominis. The gist of the method:
as §1

Active and inactive are the calls of the source. The calls are words filed in the database; no cut-off is given here.

The term EC50 denotes the concentration needed to bring the measured effect to its halfway point. Usually CC50 stands for the concentration at which the toxic effect on the cells reaches its halfway point. Higher therefore signals lower toxicity to the cells. As to `O=C(O)c1cc(C(=O)O)cc(-c2ccc(-c3c4nc(c(-c5ccc(-c6cc(C(=O)O)cc(C(=O)O)c6)cc5)c5ccc([nH]5)c(-c5ccc(-c6cc(C(=O)O)cc(C(=O)O)c6)cc5)c5ccc([nH]5)c(-c5ccc(-c6cc(C(=O)O)cc(C(=O)O)c6)cc5)c5nc3C=C5)C=C4)cc2)c1`, the EC50 was 0.014 µM in the assay on Hepatitis C virus [1]; 0.0065 µM in the assay on Hepatitis C virus [3]; 0.0678 µM in the assay on Hepatitis C virus [4]; 0.0578 µM in the assay on Hepatitis C virus [6]; 0.0292 µM in the assay on Hepatitis C virus [8]; 0.039 µM in the assay on Hepatitis C virus [10]. Further, in the assay on Hepatitis C virus [2], the Survival is listed as 13.1%. For the same compound, the inhibition result with Hepatitis C virus [4] (Hepacivirus hominis), in the assay with Hepatitis C virus [6] (Hepacivirus hominis) and in the assay on Hepatitis C virus [8] (Hepacivirus hominis) was “Dose-dependent effect” throughout. Further, the inhibition entry in the assay on Hepatitis C virus [5] and in the assay with Hepatitis C virus [9] was “Active” in each case. For the same compound, in the assay on MT2, the CC50 was found to be 18 µM. For the same compound, in the assay with Hepatitis C virus [7], the “fold change (FC)” value worked out at 4.5.
